Measurements of several laboratories.
Compare with care: the assays were run in different laboratories.
Target: MAP kinase-interacting serine/threonine-protein kinase 1 (MKNK1, Homo sapiens, UniProt Q9BUB5)

| SMILES | read-out | mode | technique | concentration | measurement | result |
| --- | --- | --- | --- | --- | --- | --- |
| Cn1cncc1[C@](O)(COc1ccc(C#N)cc1-c1ccc(OC(F)(F)F)cc1)c1ccc(C#N)cc1 | cell-free assay |  | competition with immobilised ligand | 1 µM | remaining binding | 68% |
| O=c1[nH]c2ccccc2n1C1CCN(Cc2ccc(-c3[nH]c4cc5ncnc5cc4nc3-c3ccccc3)cc2)CC1 | cell-free assay |  |  | 0.5 µM | remaining signal | 104% |
| COc1cc(Nc2ncc(F)c(Nc3ccc4c(n3)NC(=O)C(C)(C)O4)n2)cc(OC)c1OC | binding |  | competition with immobilised ligand | 10 µM | inhibition | 9% |
| N#CC1(c2ccccn2)CCN(Cc2cc(C(=O)O)c(=O)n3ccccc23)CC1 | cell-free assay |  | competition with immobilised ligand | 1 µM | remaining binding | 85% |
| COc1ncccc1-c1cnn2ccc(N3CCN(C(=O)OC(C)C)CC3)nc12 | binding |  | competition with immobilised ligand | 1 µM | remaining binding | 100% |
| Cc1nn(C)cc1-c1nc2c(N3CCN(Cc4ccc(Cl)cc4)CC3)c(Cl)cnc2[nH]1 | binding |  | competition with immobilised ligand | 1 µM | remaining binding | 100% |
| CC(C)(C)c1cc(C=C(C#N)C#N)cc(Br)c1O | enzyme activity | inhibitor |  | 0.5 µM | remaining activity | 95.9% |
| Nc1ncc(-c2nc(N3CCOCC3)nc(N3CCOCC3)n2)c(C(F)F)n1 | binding |  | competition with immobilised ligand | 10 µM | remaining binding | 45% |
